Columns and labels:
[1] = clinical trials, TMZ dosing regimen 150 mg/m^2/day; cited from earlier work
[2] = Phase I clinical trial pharmacokinetic study of MX; format: in vivo, human; conditions: for Measured [MX] First analysis / Measured [MX] Re-analysis after 9 months: patient plasma; for Measured [MX] Re-analysis after 9 months: after 9-month storage at −70 °C
Summary of the method: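 Heparinised blood was iced, spun (1500 × g, 4 °C, 5 min), and plasma stored at −70 °C. Plasma was derivatised and assayed by LC-MS/MS against a calibration curve. Infusion data were fitted one-compartment; 1-h data were analysed by NCA.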

[3] = Stability of MX in human plasma QCs; format: in vitro ADME; conditions: for recoveries of QC samples: three concentrations (3.50, 45.0 and 450 ng/ml)
Summary of the method: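 Plasma QCs were prepared in pooled human plasma with 10% 0.100 N HCl and held on the bench (23 °C), in the autosampler (15 °C), through freeze-thaw cycles (−70 to 23 °C) or at −70 °C. Samples were derivatised with 4-(N,N-diethylamino)benzaldehyde (70 °C, 1 h), extracted into MTBE and run by MRM LC-MS/MS. The mean MX/MX-d3 peak-area ratio (n = 6) relative to freshly prepared QCs is given as percent recovery.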

[4] = Stability of MX in human whole blood kept in ice bath before centrifugation; format: in vitro ADME
Summary of the method: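 From one patient, five 2-ml lithium-heparin blood tubes were drawn 70 min after infusion and kept in an ice bath. They were centrifuged 0, 30, 60, 90 and 120 min after drawing (1500 × g, 4 °C, 5 min). Plasma was analysed later by the derivatisation LC-MS/MS method, and the mean, SD and %CV were calculated.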

[5] = Stability of MX stock solution; format: physicochemical; conditions: for Recovery ± SD (n = 6): Stock solution 2.00 mg/ml
Summary of the method: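 The 2.00 mg/ml stock was stored at 4 °C or at 23 °C, then serially diluted to 45.0 ng/ml in 1% formic acid. It was derivatised with IS and analysed by MRM LC-MS/MS. Six parallel measurements gave the mean analyte/IS peak-area ratio, expressed as percent recovery against freshly prepared stock.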

[6] = patients, 1-h iv infusion, 20 patients (46 cycles), with oral TMZ

## Cn1nnc2c(C(N)=O)ncn2c1=O [TMZ, Temozolomide]
[1]
  maximum concentrations (Cmax) in human plasma: below 10 μg/ml

## CON [MX, Methoxyamine]
[2]; sampling 0.250 h
  Measured [MX] First analysis: 5.36 ng/mL
  Measured [MX] Re-analysis after 9 months: 5.69 ng/mL
[2]; sampling 0.500 h
  Measured [MX] First analysis: 8.95 ng/mL
  Measured [MX] Re-analysis after 9 months: 10.2 ng/mL
[2]; sampling 0.750 h
  Measured [MX] First analysis: 16.2 ng/mL
  Measured [MX] Re-analysis after 9 months: 18.2 ng/mL
[2]; sampling 0.983 h
  Measured [MX] First analysis: 20.5 ng/mL
  Measured [MX] Re-analysis after 9 months: 22.1 ng/mL
[2]; sampling 1.17 h
  Measured [MX] First analysis: 25 ng/mL
  Measured [MX] Re-analysis after 9 months: 27.1 ng/mL
[2]; sampling 2.00 h
  Measured [MX] First analysis: 24.2 ng/mL
  Measured [MX] Re-analysis after 9 months: 24.3 ng/mL
[2]; sampling 4.00 h
  Measured [MX] First analysis: 18.3 ng/mL
  Measured [MX] Re-analysis after 9 months: 20 ng/mL
[2]; sampling 6.00 h
  Measured [MX] First analysis: 19 ng/mL
  Measured [MX] Re-analysis after 9 months: 19.5 ng/mL
[2]; sampling 8.00 h
  Measured [MX] First analysis: 18.9 ng/mL
  Measured [MX] Re-analysis after 9 months: 17.5 ng/mL
[2]; sampling 12.0 h
  Measured [MX] First analysis: 15.6 ng/mL
  Measured [MX] Re-analysis after 9 months: 16.2 ng/mL
[2]; sampling 24.0 h
  Measured [MX] First analysis: 13.3 ng/mL
  Measured [MX] Re-analysis after 9 months: 13.2 ng/mL
[2]; sampling 48.0 h
  Measured [MX] First analysis: 9.46 ng/mL
  Measured [MX] Re-analysis after 9 months: 10 ng/mL
[2]; sampling 72.0 h
  Measured [MX] First analysis: 6.56 ng/mL
  Measured [MX] Re-analysis after 9 months: 6.46 ng/mL
[2]; sampling 96.0 h
  Measured [MX] First analysis: 4.46 ng/mL
  Measured [MX] Re-analysis after 9 months: 4.76 ng/mL
[2]; sampling 120 h
  Measured [MX] First analysis: 3.55 ng/mL
  Measured [MX] Re-analysis after 9 months: 3.69 ng/mL
[2]; sampling 168 h
  Measured [MX] First analysis: 2.11 ng/mL
  Measured [MX] Re-analysis after 9 months: 2.29 ng/mL
[2]; sampling 192 h
  Measured [MX] First analysis: 1.55 ng/mL
  Measured [MX] Re-analysis after 9 months: 1.76 ng/mL
[2]; sampling 216 h
  Measured [MX] First analysis: 1.22 ng/mL
  Measured [MX] Re-analysis after 9 months: 1.39 ng/mL
[2]; [6]
  mean Cmax: 14.98 ng/mL
  mean t1/2: 54.21 h
[3]; High QC 450 ng/ml plasma, Autosampler 15 °C, 3 days
  Recovery ± SD (n = 6): 96.9 ±3%
[3]; High QC 450 ng/ml plasma, Bench-top 23 °C, 18 hours
  Recovery ± SD (n = 6): 95.7 ± 2%
[3]; High QC 450 ng/ml plasma, Deep freezer (Long-term) −70 °C, 5 months
  Recovery ± SD (n = 6): 103 ± 2%
[3]; High QC 450 ng/ml plasma, Freeze & thaw −70 to 23 °C, 3 cycles
  Recovery ± SD (n = 6): 96.2 ± 2%
[3]; Low QC 3.50 ng/ml plasma, Autosampler 15 °C, 3 days
  Recovery ± SD (n = 6): 90.7 ±6%
[3]; Low QC 3.50 ng/ml plasma, Bench-top 23 °C, 18 hours
  Recovery ± SD (n = 6): 89.4 ± 4%
[3]; Low QC 3.50 ng/ml plasma, Deep freezer (Long-term) −70 °C, 5 months
  Recovery ± SD (n = 6): 95.7 ±3%
[3]; Low QC 3.50 ng/ml plasma, Freeze & thaw −70 to 23 °C, 3 cycles
  Recovery ± SD (n = 6): 96.6 ± 2%
[3]; Mid QC 45.0 ng/ml plasma, Autosampler 15 °C, 3 days
  Recovery ± SD (n = 6): 94.5 ± 5%
[3]; Mid QC 45.0 ng/ml plasma, Bench-top 23 °C, 18 hours
  Recovery ± SD (n = 6): 94.5 ± 4%
[3]; Mid QC 45.0 ng/ml plasma, Deep freezer (Long-term) −70 °C, 5 months
  Recovery ± SD (n = 6): 101 ± 2%
[3]; Mid QC 45.0 ng/ml plasma, Freeze & thaw −70 to 23 °C, 3 cycles
  Recovery ± SD (n = 6): 94.4 ± 2%
[3]; autosampler (15 °C)
  recoveries of QC samples: 90.7–96.9%
[3]; bench top
  recoveries of QC samples: 89.4–95.7%
[3]; long-term storage (5 months)
  recoveries of QC samples: 95.7–103%
[3]; three freeze-and-thaw cycles (−70 to 23 °C)
  recoveries of QC samples: 94.4–96.6%
[4]; over a period of 2 hours, samples kept in an ice bath
  changes in MX concentration in human whole blood: no significant changes
[4]; patient blood, ice bath, centrifuged 0-120 min after drawing, SD 0.1 ng/ml
  measured MX concentration, mean value: 10.5 ng/mL
[5]; Bench-top 23 °C, 18 hours
  Recovery ± SD (n = 6): 98.4 ± 6%
[5]; Refrigerator 4 °C, 5 months
  Recovery ± SD (n = 6): 96.4 ± 7%
[5]; refrigerator (4 °C) and bench top (23 °C)
  recoveries of stock solutions: 96.4–98.4%
